The source made the active and inactive calls. No cut-off for these calls is given here.
How the values were obtained:
[1] = Cytotoxicity against human HeLa cells assessed as reduction in cell viability; format: cell-based
[2] = Cytotoxicity against phytohemagglutinin and interleukin-2-stimulated human PBMC cells assessed as reduction in cell viability measured after 7 days by MTS assay; format: cell-based
[3] = (§1) Selectivity index, ratio of CC50 for human HeLa cells assessed as reduction in cell viability to EC50 for wild-type HIV1 NL4-3 infected in human TZM-bl cells infected with supernatants from virus-infected human MT2 cells treated with compound for 48 to 72 hrs assessed as reduction in viral replication after 2 days by bright Glo-luciferase reporter gene assay based BiCycle assay; format: toxicity; conditions: read-out: Ratio CC50/EC50
Outline: (§2)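 Selectivity index is CC50 from the respective cytotoxicity assay (HeLa or PBMC) divided by EC50 from the two-round MT-2/TZM-bl NL4-3 assay.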

[4] = system: Human immunodeficiency virus 1; test: as §1, with “Antiviral activity against” for “Selectivity index, ratio of CC50 for human HeLa cells assessed as reduction in cell viability to EC50 for”; format: functional, organism-based; conditions: Human immunodeficiency virus 1, NL4-3, TZM
Outline: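 Two-round cell assay over the full replication cycle: MT-2 T cells are infected with wild-type reference strain NL4-3 in the first round, and reporter TZM-bl cells are infected in the second round. Values are given as mean ± deviation.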

[5] = Selectivity index, ratio of CC50 for human PBMC cells stimulated with phytohemagglutinin and interleukin-2 assessed as reduction in cell viability measured after 7 days by MTS assay to EC50 for wild-type HIV1 NL4-3 infected in human TZM-bl cells infected with supernatants from virus-infected human MT2 cells treated with compound for 48 to 72 hrs assessed as reduction in viral replication after 2 days by bright Glo-luciferase reporter gene assay based BiCycle assay; format: toxicity; conditions: read-out: Ratio CC50/EC50; outline: as §2
[6] = (§3) Inhibition of HIV1 Nucleocapsid protein (11 to 55 residues) assessed as reduction in NC-induced cTAR DNA destabilization by measuring intrinsic fluorescence using Alexa488-5'-cTAR-3'-Dabcyl oligonucleotide as substrate at 20 degree C incubated for 15 mins by fluorescence assay; set-up: species or system Human immunodeficiency virus 1
Outline: (§4)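 Fluorescence NC-inhibition assay following destabilisation of cTAR DNA, the complement of the HIV-1 transactivation response element, dual-labelled with Alexa488 dye and Dabcyl quencher. NC protein at 1 μM, so the lowest measurable IC50 is 0.5 μM.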

[7] = Half life in mouse plasma at 3 uM by LC-MS/MS analysis; format: ADME, cell-free
[8] = Oral bioavailability in C57BL/6 mouse at 5 mg/kg administered as single dose measured up to 24 hrs by LC-MS/MS analysis; format: ADME, organism-based; conditions: in vivo
Outline: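 C57BL/6 mice were dosed 5 mg/kg orally, with a 2 mg/kg iv reference arm. Plasma was sampled at eight time points up to 24 h.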

[9] = Volume of distribution at steady state in C57BL/6 mouse at 2 mg/kg, iv or 5 mg/kg, po administered as single dose measured up to 24 hrs by LC-MS/MS analysis; format: ADME, organism-based; conditions: in vivo, read-out: Vdss
[10] = system: Human immunodeficiency virus 1; test: as §3, with “Ratio” for “Inhibition”, “of IC50 for NNRTI-resistant HIV1 12231 Nucleocapsid protein (11 to 55 residues) using Alexa488-5'-cTAR-3'-Dabcyl oligonucleotide as substrate to IC50 for” for “of”
[11] = system: Human immunodeficiency virus 1; test: as §3, with “Ratio” for “Inhibition”, “of IC50 for PI-resistant HIV1 11808 Nucleocapsid protein (11 to 55 residues) using Alexa488-5'-cTAR-3'-Dabcyl oligonucleotide as substrate to IC50 for” for “of”
[12] = Half life in C57BL/6 mouse at 2 mg/kg, iv or 5 mg/kg, po administered as single dose measured up to 24 hrs by LC-MS/MS analysis; format: ADME, organism-based; conditions: in vivo
[13] = molecular target: Voltage-gated inwardly rectifying potassium channel KCNH2 (Homo sapiens, UniProt Q12809); test: Displacement of Tracer Red from human ERG measured after 4 hrs by fluorescence polarization assay
Cytochrome P450 3A4 = Cytochrome P450 3A4 (Homo sapiens, UniProt P08684); test: Inhibition of human microsomal CYP3A4 expressed in baculovirus infected insect cells using luciferin-IPA as substrate preincubated with enzyme/substrate mixture for 30 mins followed by further incubation with NADPH for 30 mins by CYP450 luciferase Glo assay; format: ADME
[14] = Clearance in C57BL/6 mouse at 2 mg/kg, iv or 5 mg/kg, po administered as single dose measured up to 24 hrs by LC-MS/MS analysis; format: ADME, organism-based; conditions: in vivo
[15] = Half life in mouse hepatocytes at 3 uM by LC-MS/MS analysis; format: ADME, cell-based, Hepatocyte
[16] = Half life in human hepatocytes at 3 uM by LC-MS/MS analysis; format: ADME, cell-based, Hepatocyte
[17] = system: Human immunodeficiency virus 1; test: Antiviral activity against INI-resistant HIV1 11845; format: functional, organism-based; conditions: Human immunodeficiency virus 1, 11845
[18] = system: Human immunodeficiency virus 1; test: as §3, with “Ratio” for “Inhibition”, “of IC50 for NRTI-resistant HIV1 7401 Nucleocapsid protein (11 to 55 residues) using Alexa488-5'-cTAR-3'-Dabcyl oligonucleotide as substrate to IC50 for” for “of”
Cytochrome P450 2D6 = Cytochrome P450 2D6 (Homo sapiens, UniProt P10635); test: Inhibition of human microsomal CYP2D6 expressed in baculovirus infected insect cells using luciferin-ME as substrate preincubated with enzyme/substrate mixture for 30 mins followed by further incubation with NADPH for 30 mins by CYP450 luciferase Glo assay; format: ADME
[19] = system: Human immunodeficiency virus 1; test: as §3, with “Ratio” for “Inhibition”, “of IC50 for INI-resistant HIV1 11845 Nucleocapsid protein (11 to 55 residues) using Alexa488-5'-cTAR-3'-Dabcyl oligonucleotide as substrate to IC50 for” for “of”
Cytochrome P450 1A2 = molecular target: T1, Cytochrome P450 1A2 (Homo sapiens, UniProt P05177); test: Inhibition of human microsomal CYP1A2 expressed in baculovirus infected insect cells using luciferin-1A2 as substrate preincubated with enzyme-substrate mixture for 30 mins followed by further incubation with NADPH for 30 mins by CYP450 luciferase Glo assay; format: ADME
T1 sequence (P05177 whole entry): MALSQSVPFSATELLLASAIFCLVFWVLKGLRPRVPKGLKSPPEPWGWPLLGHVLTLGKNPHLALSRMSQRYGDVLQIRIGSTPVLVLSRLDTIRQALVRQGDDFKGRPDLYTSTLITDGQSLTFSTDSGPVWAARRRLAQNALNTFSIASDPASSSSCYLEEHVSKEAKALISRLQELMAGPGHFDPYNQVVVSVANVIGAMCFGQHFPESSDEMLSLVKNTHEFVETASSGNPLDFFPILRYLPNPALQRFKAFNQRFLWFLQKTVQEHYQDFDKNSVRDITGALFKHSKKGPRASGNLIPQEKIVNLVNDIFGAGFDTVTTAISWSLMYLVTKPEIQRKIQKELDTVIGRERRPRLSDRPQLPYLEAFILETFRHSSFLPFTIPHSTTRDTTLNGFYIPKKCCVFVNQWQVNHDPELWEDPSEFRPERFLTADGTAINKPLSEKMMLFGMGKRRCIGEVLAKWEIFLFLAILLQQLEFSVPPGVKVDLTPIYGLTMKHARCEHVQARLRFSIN

[20] = molecular target: Human immunodeficiency virus type 1 integrase (Human immunodeficiency virus 1) (UniProt Q7ZJM1); test: Inhibition of wild type recombinant HIV1 His6-tagged integrase expressed in Escherichia coli BL21 using 18 nucleotide 3'-biotin labeled DNA acceptor as substrate upto 10 uM preincubated for 1 hr followed by substrate addition and further incubated for 90 mins in presence of recombinant LEDGF/p75 by HTRF assay
[21] = system: Human immunodeficiency virus 1; test: Antiviral activity against PI-resistant HIV1 11808; format: functional, organism-based; conditions: Human immunodeficiency virus 1, 11808
[22] = system: Human immunodeficiency virus 1; test: Antiviral activity against NRTI-resistant HIV1 7401; format: functional, organism-based; conditions: Human immunodeficiency virus 1, 7401
[23] = system: Human immunodeficiency virus 1; test: Antiviral activity against NNRTI-resistant HIV1 12231; format: functional, organism-based; conditions: Human immunodeficiency virus 1, 12231
[24] = Half life in human plasma at 3 uM by LC-MS/MS analysis; format: ADME, cell-free
[25] = system: Human immunodeficiency virus 1; test: as §3; outline: as §4

Cytochrome P450 3A4, sequence (P08684 whole entry): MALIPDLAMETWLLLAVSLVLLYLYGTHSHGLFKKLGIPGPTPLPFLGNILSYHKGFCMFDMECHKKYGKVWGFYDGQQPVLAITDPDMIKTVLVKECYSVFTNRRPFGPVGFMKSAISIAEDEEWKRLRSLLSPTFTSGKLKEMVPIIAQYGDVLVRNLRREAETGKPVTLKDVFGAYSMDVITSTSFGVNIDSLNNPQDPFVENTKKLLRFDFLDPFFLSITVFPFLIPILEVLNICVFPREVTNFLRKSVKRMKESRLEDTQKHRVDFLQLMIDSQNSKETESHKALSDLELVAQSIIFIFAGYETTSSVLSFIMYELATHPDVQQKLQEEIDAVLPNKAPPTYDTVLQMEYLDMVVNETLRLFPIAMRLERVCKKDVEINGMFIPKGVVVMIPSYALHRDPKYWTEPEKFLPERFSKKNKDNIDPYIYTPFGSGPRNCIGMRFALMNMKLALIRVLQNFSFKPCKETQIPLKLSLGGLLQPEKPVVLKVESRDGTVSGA
Voltage-gated inwardly rectifying potassium channel KCNH2, sequence (Q12809 whole entry): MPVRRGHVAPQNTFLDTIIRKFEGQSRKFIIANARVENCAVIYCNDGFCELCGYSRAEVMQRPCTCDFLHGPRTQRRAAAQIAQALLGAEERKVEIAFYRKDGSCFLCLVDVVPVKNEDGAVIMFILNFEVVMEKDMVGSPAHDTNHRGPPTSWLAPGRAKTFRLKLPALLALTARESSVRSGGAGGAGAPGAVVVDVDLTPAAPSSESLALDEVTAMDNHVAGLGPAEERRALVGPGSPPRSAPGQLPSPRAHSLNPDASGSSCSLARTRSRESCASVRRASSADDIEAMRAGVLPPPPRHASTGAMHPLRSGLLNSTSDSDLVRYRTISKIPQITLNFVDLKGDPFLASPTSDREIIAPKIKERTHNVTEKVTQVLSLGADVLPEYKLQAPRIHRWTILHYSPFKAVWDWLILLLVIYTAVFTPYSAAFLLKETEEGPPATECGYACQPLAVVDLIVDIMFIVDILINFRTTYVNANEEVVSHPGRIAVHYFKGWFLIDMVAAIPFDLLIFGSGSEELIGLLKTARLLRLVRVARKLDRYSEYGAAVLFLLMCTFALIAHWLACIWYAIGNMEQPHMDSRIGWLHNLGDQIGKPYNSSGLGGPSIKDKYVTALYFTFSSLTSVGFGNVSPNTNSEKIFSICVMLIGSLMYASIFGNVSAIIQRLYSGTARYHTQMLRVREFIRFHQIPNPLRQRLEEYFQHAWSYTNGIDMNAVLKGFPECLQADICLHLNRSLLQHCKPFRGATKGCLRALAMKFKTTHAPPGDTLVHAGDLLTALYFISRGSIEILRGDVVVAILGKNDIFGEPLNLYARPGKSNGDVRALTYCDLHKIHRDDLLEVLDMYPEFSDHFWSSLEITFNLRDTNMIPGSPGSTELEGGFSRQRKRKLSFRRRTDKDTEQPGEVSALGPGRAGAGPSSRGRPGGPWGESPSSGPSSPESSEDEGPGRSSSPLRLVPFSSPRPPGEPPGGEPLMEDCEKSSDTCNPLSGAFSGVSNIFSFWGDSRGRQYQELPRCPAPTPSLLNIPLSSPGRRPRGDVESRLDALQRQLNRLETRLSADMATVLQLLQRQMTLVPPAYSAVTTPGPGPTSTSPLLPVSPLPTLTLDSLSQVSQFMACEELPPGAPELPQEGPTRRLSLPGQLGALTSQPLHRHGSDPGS
Cytochrome P450 2D6, sequence (P10635 whole entry, the tested form may be a part): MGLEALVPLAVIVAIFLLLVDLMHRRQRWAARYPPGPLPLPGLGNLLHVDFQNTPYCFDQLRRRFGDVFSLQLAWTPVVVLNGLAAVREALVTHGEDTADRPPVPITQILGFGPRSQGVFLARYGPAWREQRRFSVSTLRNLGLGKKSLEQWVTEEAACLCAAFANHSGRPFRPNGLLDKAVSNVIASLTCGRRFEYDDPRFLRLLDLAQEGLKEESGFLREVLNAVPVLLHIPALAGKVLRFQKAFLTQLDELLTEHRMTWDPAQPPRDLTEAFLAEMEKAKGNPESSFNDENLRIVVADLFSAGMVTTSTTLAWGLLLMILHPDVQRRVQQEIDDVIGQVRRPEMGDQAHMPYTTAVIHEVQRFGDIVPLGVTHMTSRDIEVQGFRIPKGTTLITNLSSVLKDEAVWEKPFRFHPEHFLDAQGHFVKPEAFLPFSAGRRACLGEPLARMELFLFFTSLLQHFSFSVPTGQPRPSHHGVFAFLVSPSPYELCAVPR
Human immunodeficiency virus type 1 integrase (Human immunodeficiency virus 1), sequence (Q7ZJM1 as listed by the source): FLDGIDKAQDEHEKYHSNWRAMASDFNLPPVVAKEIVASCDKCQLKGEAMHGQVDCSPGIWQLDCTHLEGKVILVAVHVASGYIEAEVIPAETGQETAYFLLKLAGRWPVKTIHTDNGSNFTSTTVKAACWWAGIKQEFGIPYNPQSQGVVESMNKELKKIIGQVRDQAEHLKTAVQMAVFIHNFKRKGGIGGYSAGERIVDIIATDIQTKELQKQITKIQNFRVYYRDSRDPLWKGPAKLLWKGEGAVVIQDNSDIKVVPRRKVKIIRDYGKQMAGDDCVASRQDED

C[C@H](NC(=O)c1nc(-c2ccccn2)nc(O)c1O)C1CCCCC1
CC50 [1]: 600 nM | CC50 at 168 h [2]: 2400 nM | selectivity ratio [3]: 3 | EC50 [4]: 200 nM | selectivity ratio at 7 days [5]: 12 | IC50 ([6]; read-out: IC50): 47000 nM

C[C@@H](NC(=O)c1nc(-c2nccc3ccccc23)nc(O)c1O)C1CCCCC1
half-life at 3 µM [7]: 3.7 h | CC50 [1]: 2100 nM | CC50 at 168 h [2]: 5000 nM | bioavailability [8]: 26% | Vd [9]: 0.8 L/kg | Ratio IC50 [10]: 2 | Ratio IC50 [11]: 1.6 | half-life [12]: 1.1 h | IC50 [13]: > 30000 nM | IC50 (Cytochrome P450 3A4): > 30000 nM | clearance [14]: 30.2 mL/min/kg | half-life at 3 µM [15]: 1.7 h | half-life at 3 µM [16]: 2.6 h | selectivity ratio [3]: 21 | EC50 [17]: 90 nM | EC50 [4]: 100 nM | Ratio IC50 [18]: 1.3 | IC50 (Cytochrome P450 2D6): > 30000 nM | selectivity ratio at 7 days [5]: 50 | Ratio IC50 [19]: 0.9 | IC50 (Cytochrome P450 1A2): > 30000 nM | inhibition [20]: inactive | IC50 ([6]; read-out: IC50): 4000 nM | EC50 [21]: 160 nM | EC50 [22]: 130 nM | EC50 [23]: 210 nM

CC(c1ccccc1)c1nc(O)c(O)c(C(=O)NCC2CCCCC2)n1 (stereo not drawn)
IC50 [6]: Not Active

O=C(NCC1CCCCC1)c1nc(CCc2ccccc2)nc(O)c1O
IC50 [6]: Not Active

C[C@@H](NC(=O)c1nc(-c2cc(C(F)(F)F)ccn2)nc(O)c1O)C1CCCCC1
half-life at 3 µM [7]: > 1 h | CC50 [1]: 6000 nM | CC50 at 168 h [2]: 1100 nM | half-life at 3 µM [24]: > 1 h | IC50 [13]: > 30000 nM | IC50 (Cytochrome P450 3A4): > 30000 nM | half-life at 3 µM [15]: 2.4 h | half-life at 3 µM [16]: > 4 h | selectivity ratio [3]: 15 | EC50 [4]: 400 nM | IC50 (Cytochrome P450 2D6): > 30000 nM | selectivity ratio at 7 days [5]: 3 | IC50 (Cytochrome P450 1A2): > 30000 nM | IC50 ([6]; read-out: IC50): 12000 nM

O=C(NCC1CCCCC1)c1nc(-c2ccncc2)nc(O)c1O
IC50 [6]: Not Active

C[C@@H](NC(=O)c1nc(-c2ncccc2C(F)(F)F)nc(O)c1O)C1CCCCC1
IC35 [25]: 20000 nM

Cc1cccc(-c2nc(O)c(O)c(C(=O)N[C@H](C)C3CCCCC3)n2)n1
IC50 ([6]; read-out: IC50): 20000 nM

C[C@@H](NC(=O)c1nc(-c2cc(Cl)ccn2)nc(O)c1O)C1CCCCC1
half-life at 3 µM [7]: > 6 h | CC50 [1]: 3000 nM | CC50 at 168 h [2]: 2500 nM | bioavailability [8]: 40% | Vd [9]: 1.2 L/kg | Ratio IC50 [10]: 0.8 | Ratio IC50 [11]: 0.2 | half-life at 3 µM [24]: > 6 h | half-life [12]: 3.1 h | IC50 [13]: > 30000 nM | IC50 (Cytochrome P450 3A4): > 30000 nM | clearance [14]: 37.1 mL/min/kg | half-life at 3 µM [15]: 1.7 h | half-life at 3 µM [16]: > 4 h | selectivity ratio [3]: 30 | EC50 [17]: 70 nM | EC50 [4]: 100 nM | Ratio IC50 [18]: 0.1 | IC50 (Cytochrome P450 2D6): > 30000 nM | selectivity ratio at 7 days [5]: 25 | Ratio IC50 [19]: 0.7 | IC50 (Cytochrome P450 1A2): > 30000 nM | IC50 ([6]; read-out: IC50): 2000 nM | EC50 [21]: 20 nM | EC50 [22]: 10 nM | EC50 [23]: 80 nM

Cc1ccnc(-c2nc(O)c(O)c(C(=O)N[C@H](C)C3CCCCC3)n2)c1
CC50 [1]: 2700 nM | CC50 at 168 h [2]: 3100 nM | selectivity ratio [3]: 13 | EC50 [4]: 200 nM | selectivity ratio at 7 days [5]: 16 | IC50 ([6]; read-out: IC50): 8000 nM

Cc1ccc(-c2nc(O)c(O)c(C(=O)N[C@H](C)C3CCCCC3)n2)nc1
IC40 [25]: 20000 nM

O=C(NCC1CCCCC1)c1nc(-c2ccccn2)nc(O)c1O
CC50 [1]: 3600 nM | CC50 at 168 h [2]: 2600 nM | selectivity ratio [3]: 3 | EC50 [4]: 1200 nM | selectivity ratio at 7 days [5]: 2 | inhibition [20]: inactive | IC50 ([6]; read-out: IC50): 167000 nM

O=C(NCc1ccccc1)c1nc(-c2ccccn2)nc(O)c1O
IC50 [6]: Not Active

C[C@@H](NC(=O)c1nc(-c2ccccn2)nc(O)c1O)C1CCCCC1
CC50 [1]: 3200 nM | CC50 at 168 h [2]: 3000 nM | selectivity ratio [3]: 5 | EC50 [4]: 700 nM | selectivity ratio at 7 days [5]: 4 | IC50 ([6]; read-out: IC50): 42000 nM

Source: ChEMBL document CHEMBL4613292, “5,6-Dihydroxypyrimidine Scaffold to Target HIV-1 Nucleocapsid Protein” (ACS Med Chem Lett, 2020)
